Experimental data as given in ChEMBL document CHEMBL1124226, “Benzothiopyranoindazoles, a new class of chromophore modified anthracenedione anticancer agents. Synthesis and activity against murine leukemias” (J Med Chem, 1988).

How the values were obtained:
L1210 [1] = assay: In vitro for its inhibitory activity against murine L1210 leukemia; Inactive; format: functional, cell-based, Mus musculus
P388 [2] = assay: In vivo for the optimal dose for activity against P388 leukemia per injection; format: functional, Mus musculus
In short: (§1)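 P388 leukemia in mice, drug given ip on days 1-5 (Q01D×5, IP/IP, NCI testing protocol). Optimum response taken over doses, expressed as mg/kg per injection. Read-outs are %T/C survival and net log cell kill (Schabel method). Cured mice are included in the %T/C and net kill calculations.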

P388 leukemia (mouse) = assay: Net log value for P388 leukemia cell kill in mice was determined
P388 [3] = assay: Percentage T/C survival (treated vs control) against P388 leukemia (day 30 surv); format: functional, Mus musculus; in short: as §1
Mus musculus [4] = organism: Mus musculus; assay: % T/C survival against murine B-16 melanoma (day 60 surv); format: functional
In short: (§2)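 Murine B-16 melanoma in vivo. Optimal dose given as mg/kg per injection. Response is % T/C survival, with day-60 survivors reported as number per group (of 10 or 6).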

L1210 [5] = assay: In vitro for its inhibitory activity against murine L1210 leukemia; format: functional, cell-based; details: Mus musculus
Mus musculus [6] = assay: The compound was evaluated in vivo for the optimal dose for activity against murine B-16 melanoma; format: functional; in short: as §2
Mus musculus [7] = assay: The compound was evaluated in vivo for the optimal dose for activity against of B-16 leukemia per injection; format: functional; details: in the assay text read “B-16 melanoma” for “B-16 leukemia”; in short: as §2

IC50 (L1210 [1])	IC50 (L1210 [5])	Compound	Dose (P388 [2])	Net log cell kill (P388 leukemia (mouse))	T/C (P388 [3])	T/C (Mus musculus [4])	Dose (Mus musculus [6])	Dose (Mus musculus [7])
Not Active	–	CCN(CC)CCn1nc2c3c(c(N)ccc31)Sc1c(OC)cccc1-2.Cl	25 mg/kg	-1.5	109%	–	–	–
–	28 nM	CCN(CC)CCn1nc2c3c(c(NCCNCCO)ccc31)Sc1ccccc1-2.Cl.O	12.5 mg/kg	> 6.8	280%	273%	12 mg/kg	–
Not Active	–	CCN(CC)CCn1nc2c3c(c(N)ccc31)Sc1cc(OC)ccc1-2.Cl.O	–	–	–	–	–	–
–	4.3 nM	CCN(CC)CCn1nc2c3c(c(NCCN4CCOC4=O)ccc31)Sc1ccc(O)cc1-2.Cl.O	12.5 mg/kg	–	–	–	–	–
–	4.8 nM	CCN(CC)CCn1nc2c3c(c(NCCNCCO)ccc31)Sc1ccc(O)cc1-2.Cl.O	1.5 mg/kg	4.5	200%	183%	1.5 mg/kg	–
–	1200 nM	CCN(CC)CCn1nc2c3c(c(NCCN)ccc31)S(=O)(=O)c1ccccc1-2.Cl.O	100 mg/kg	1.8	159%	–	–	–
Not Active	–	CCN(CC)CCn1nc2c3c(c(NCCN4CCOC4=O)ccc31)Sc1ccc(OC)cc1-2.Cl.O	100 mg/kg	6	220%	–	–	–
–	200 nM	CCN(CC)CCn1nc2c3c(c(NCCNCCO)ccc31)Sc1ccc(OC)cc1-2.Cl	25 mg/kg	3.2	–	–	–	–
–	63 nM	CN(C)CCn1nc2c3c(c(N)ccc31)Sc1ccccc1-2.Cl.O	12.5 mg/kg	1.8	165%	–	–	–
–	–	Cl.Nc1ccc2c3c(nn2CCNCCO)-c2ccccc2Sc13.O	25 mg/kg	4.3	188%	259%	25 mg/kg	–
–	210 nM	CCN(CC)CCn1nc2c3c(c(NCCN)ccc31)Sc1ccc(OC)cc1-2.Cl.O	12.5 mg/kg	3.9	–	–	–	–
–	2.6 nM	CCN(CC)CCn1nc2c3c(c(NCCN)ccc31)Sc1ccc(O)cc1-2.Cl.O	0.8 mg/kg	–	186%	–	–	–
–	22 nM	Cl.NCCn1nc2c3c(c(NCCNCCO)ccc31)Sc1ccccc1-2	12.5 mg/kg	> 6.7	233%	–	–	–
–	1500 nM	CCN(CC)CCn1nc2c3c(c(N)ccc31)Sc1ccc(OC)cc1-2.Cl	50 mg/kg	1.4	–	–	–	–
–	2000 nM	CCN(CC)CCn1nc2c3c(c(N)ccc31)Sc1cccc(OC)c1-2	–	–	–	–	–	–
–	11 nM	CCN(CC)CCn1nc2c3c(c(N)ccc31)Sc1ccc(O)cc1-2.Cl.O	6.3 mg/kg	> 6.7	–	264%	1.8 mg/kg	–
–	61 nM	CCN(CC)CCn1nc2c3c(c(N)ccc31)Sc1cccc(O)c1-2	–	–	–	–	–	–
–	240 nM	CCN(CC)CCNc1ccc2c3c(nn2CCNCCO)-c2ccccc2Sc13.Cl.O	25 mg/kg	0.5	–	–	–	–
–	540 nM	O=C1OCCN1CCNc1ccc2c3c(nn2CCNCCO)-c2ccccc2Sc13	–	–	–	–	–	–
Not Active	–	Cl.O.O=S1(=O)c2ccccc2-c2nn(CCNCCO)c3ccc(NCCNCCO)c1c23	200 mg/kg	2.5	168%	–	–	–
–	15 nM	CN(C)CCn1nc2c3c(c(NCCN)ccc31)Sc1ccccc1-2.Cl.O	12.5 mg/kg	> 6.7	270%	–	–	–
–	71 nM	CCN(CC)CCn1nc2c3c(c(NCCN)ccc31)Sc1cc(O)ccc1-2.Cl.O	6.3 mg/kg	–	280%	281%	7.5 mg/kg	–
Not Active	–	CCN(CC)CCn1nc2c3c(c(NCCN)ccc31)Sc1c(O)cccc1-2.Cl.O	6.3 mg/kg	-0.9	122%	–	–	–
–	50 nM	CCN(CC)CCNc1ccc2c3c(nn2CCN(CC)CC)-c2ccccc2Sc13.Cl	25 mg/kg	1.6	–	–	–	–
–	100 nM	Cl.NCCn1nc2c3c(c(N)ccc31)Sc1ccccc1-2	12.5 mg/kg	3.1	181%	–	–	–

IC50 (L1210 [1])	IC50 (L1210 [5])	Compound	Dose (P388 [2])	Net log cell kill (P388 leukemia (mouse))	T/C (P388 [3])	T/C (Mus musculus [4])	Dose (Mus musculus [6])	Dose (Mus musculus [7])
Not Active	–	CC(=O)OCCN(CCn1nc2c3c(c(N)ccc31)Sc1ccccc1-2)C(C)=O.Cl	400 mg/kg	-1.3	117%	–	–	–
Not Active	–	CC(=O)NCCn1nc2c3c(c(N)ccc31)Sc1ccccc1-2.Cl	100 mg/kg	-1.7	100%	–	–	–
–	260 nM	CCN(CC)CCn1nc2c3c(c(NCCCN)ccc31)Sc1ccccc1-2.Cl.O	50 mg/kg	> 6.6	262%	–	–	–
–	140 nM	CCN(CC)CCn1nc2c3c(c(NC(=O)CN)ccc31)Sc1cc(O)ccc1-2.Cl.O	100 mg/kg	–	195%	–	–	–
–	15 nM	CCN(CC)CCn1nc2c3c(c(NC(=O)CN)ccc31)Sc1ccccc1-2.Cl.O	20 mg/kg	2.4	184%	–	–	–
–	27 nM	CN(C)CCCn1nc2c3c(c(NCCN)ccc31)Sc1ccccc1-2.Cl.O	12.5 mg/kg	> 6.7	–	–	–	–
Not Active	–	CCN(CC)CCn1nc2c3c(c(NCCN)ccc31)Sc1cc(OC)ccc1-2.Cl.O	25 mg/kg	-0.4	133%	–	–	–
–	190 nM	CCN(CC)CCn1nc2c3c(c(N)ccc31)Sc1cc(O)ccc1-2	–	–	–	–	–	–
Not Active	–	Br.CCN(CC)CCn1nc2c3c(c(NCCNCCO)ccc31)Sc1c(O)ccc(O)c1-2	50 mg/kg	0.1	–	–	–	–
–	48 nM	Br.CCN(CC)CCn1nc2c3c(c(NCCN)ccc31)Sc1cccc(O)c1-2	12.5 mg/kg	2.8	177%	–	–	–
–	23 nM	Br.Nc1ccc2c3c(nn2CCNCCO)-c2cc(O)ccc2Sc13	3.1 mg/kg	4.2	192%	–	–	–
–	30 nM	Br.CCN(CC)CCn1nc2c3c(c(NCCN)ccc31)Sc1ccccc1-2	12.5 mg/kg	> 6.6	–	159%	–	6.3 mg/kg
–	2200 nM	CCN(CC)CCn1nc2c3c(c(Cl)ccc31)S(=O)(=O)c1ccccc1-2	–	–	–	–	–	–
–	810 nM	CCN(CC)CCn1nc2c3c(c(NCCN4CCOC4=O)ccc31)Sc1ccccc1-2	100 mg/kg	6	–	–	–	–
–	100 nM	CCN(CC)CCn1nc2c3c(c(N)ccc31)Sc1ccccc1-2	25 mg/kg	2.2	–	112%	12 mg/kg	–
Not Active	–	CCN(CC)CCn1nc2c3c(c(NCCN4C(=O)c5ccccc5C4=O)ccc31)Sc1c(OC)cccc1-2	12.5 mg/kg	-1.5	107%	–	–	–
Not Active	–	CCN(CC)CCn1nc2c3c(c(NC(=O)CNC(=O)OC(C)(C)C)ccc31)Sc1cc(OC)ccc1-2	–	–	–	–	–	–
Not Active	–	CCN(CC)CCn1nc2c3c(c(NCCNC(=O)OC(C)(C)C)ccc31)Sc1cccc(OC)c1-2	–	–	–	–	–	–
Not Active	–	CCN(CC)CCn1nc2c3c(c(Cl)ccc31)[S+]([O-])c1ccccc1-2 (stereo not given)	–	–	–	–	–	–
–	920 nM	O=S1(=O)c2ccccc2-c2nn(CCNCCO)c3ccc(Cl)c1c23	–	–	–	–	–	–
Not Active	–	CC(=O)NCCn1nc2c3c(c(NCCN4CCOC4=O)ccc31)Sc1ccccc1-2	12.5 mg/kg	-1.6	100%	–	–	–
Not Active	–	CCN(CC)CCn1nc2c3c(c(NCCNC(=O)OC(C)(C)C)ccc31)Sc1cc(OC)ccc1-2	6.3 mg/kg	–	93%	–	–	–
Not Active	–	CCN(CC)CCNc1ccc2c3c(nn2CCN(CC)CC)-c2ccccc2S(=O)(=O)c13	12.5 mg/kg	-1.6	101%	–	–	–
–	–	COc1cccc2c1C(=O)c1c(O)c3c(c(O)c1C2=O)C[C@@](O)(C(=O)CO)C[C@@H]3O[C@H]1C[C@H](N)[C@H](O)[C@H](C)O1 [DOXORUBICIN]	2 mg/kg	–	232%	434%	1 mg/kg	–
–	–	O=C1c2c(O)ccc(O)c2C(=O)c2c(NCCNCCO)ccc(NCCNCCO)c21 [MITOXANTRONE]	1.25 mg/kg	–	291%	265%	0.6 mg/kg	–

Compound	IC50 (L1210 [1])	IC50 (L1210 [5])	Dose (P388 [2])	Net log cell kill (P388 leukemia (mouse))	T/C (P388 [3])	T/C (Mus musculus [4])	Dose (Mus musculus [6])	Dose (Mus musculus [7])
CN(C)CCCn1nc2c3c(c(N)ccc31)Sc1ccccc1-2.Cl.O	–	2000 nM	100 mg/kg	4	197%	–	–	–
